These results are taken from ChEMBL document CHEMBL1132624, “Guanidine derivatives as combined thromboxane A2 receptor antagonists and synthase inhibitors” (J Med Chem, 1999).

For one assay, the species on record is Homo sapiens. As to the kind of experiment: In vitro activity expressed as EC50 for inhibition of collagen induced platelet aggregation. In kind it is functional.
The target of another assay is T1, Thromboxane A2 receptor (Homo sapiens, UniProt P21731).
T1 sequence (P21731 whole entry): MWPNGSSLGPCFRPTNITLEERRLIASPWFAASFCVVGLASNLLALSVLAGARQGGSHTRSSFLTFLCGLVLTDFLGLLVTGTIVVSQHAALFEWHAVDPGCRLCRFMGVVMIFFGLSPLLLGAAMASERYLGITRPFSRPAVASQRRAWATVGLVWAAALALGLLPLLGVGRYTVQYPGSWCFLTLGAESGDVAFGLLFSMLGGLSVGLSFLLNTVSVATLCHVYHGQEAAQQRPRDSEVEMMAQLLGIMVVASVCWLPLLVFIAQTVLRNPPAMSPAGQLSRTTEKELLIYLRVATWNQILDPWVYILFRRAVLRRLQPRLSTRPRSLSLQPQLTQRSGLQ
The experiment in a line: In vitro activity on thromboxane A2 receptor antagonism in gel filtered human platelets. Format: functional. An outline of the steps:
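Human gel-filtered platelets; competitive displacement of the high-affinity radioligand ³H-SQ 29,548 from the PGH2/TXA2 receptor; IC50 from displacement. Run at least in duplicate.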

Another assay has as its target T2, Thromboxane-A synthase (Homo sapiens, UniProt P24557).
T2 sequence (P24557 whole entry): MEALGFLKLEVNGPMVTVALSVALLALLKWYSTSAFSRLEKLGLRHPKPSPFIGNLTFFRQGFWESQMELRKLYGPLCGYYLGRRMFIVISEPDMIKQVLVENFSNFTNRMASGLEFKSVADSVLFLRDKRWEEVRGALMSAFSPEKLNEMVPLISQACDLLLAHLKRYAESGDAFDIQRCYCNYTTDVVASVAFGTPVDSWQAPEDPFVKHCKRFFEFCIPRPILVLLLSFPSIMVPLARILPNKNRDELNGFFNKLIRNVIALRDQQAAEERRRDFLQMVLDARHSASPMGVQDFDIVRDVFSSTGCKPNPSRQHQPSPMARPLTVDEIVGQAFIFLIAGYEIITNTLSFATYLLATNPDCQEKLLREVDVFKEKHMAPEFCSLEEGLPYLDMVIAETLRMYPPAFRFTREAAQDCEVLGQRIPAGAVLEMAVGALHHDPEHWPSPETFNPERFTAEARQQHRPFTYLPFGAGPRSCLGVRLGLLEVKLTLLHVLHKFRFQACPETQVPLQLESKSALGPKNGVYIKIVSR
As to the kind of experiment: In vitro activity on thromboxane A2 synthase inhibition in gel filtered human platelets.

In the case of `CC(C)(C)/N=C(\NC#N)Nc1cccc(/C(=N/OCCCCC(=O)O)c2cccnc2)c1`, in the assay listed under Homo sapiens, the response was half-maximal at 17000 nM (EC50). Besides, the IC50 – broadly, the concentration at which inhibition is half-maximal – was determined as 510 nM at Thromboxane A2 receptor and 230 nM against Thromboxane-A synthase.

As for `CC(C)(C)/N=C(\NC#N)Nc1cccc(/C(=C\CCC(=O)O)c2cccnc2)c1`, the EC50 (in general, the concentration needed to bring the measured effect to its halfway point) in the assay filed under Homo sapiens is 13000 nM. Besides, the values for the IC50 on Thromboxane A2 receptor and against Thromboxane-A synthase were 81 nM and 400 nM, respectively.

In turn, `CC(C)(C)Nc1c(Nc2cccc(/C(=C\CCCC(=O)O)c3cccnc3)c2)c(=O)c1=O` had an EC50 in the assay listed under Homo sapiens of 59000 nM. Further, the IC50 at Thromboxane A2 receptor was determined as 830 nM; against Thromboxane-A synthase it was 230 nM.

`O=C(O)CCC/C=C(/c1cccnc1)c1cccc(N/C(=N\C2CCCC2)NC(=O)c2ccccc2)c1`: the EC50 in the assay listed under Homo sapiens was determined as 16000 nM. Also, the half-inhibitory concentration (IC50) was 110 nM at Thromboxane A2 receptor and 4 nM against Thromboxane-A synthase.

Take `O=C(O)CCC/C=C(/c1cccnc1)c1cccc(N/C(=C/[N+](=O)[O-])NC2CCCCC2)c1`: the EC50 in the assay filed under Homo sapiens was found to be 15000 nM. Besides, the IC50 against Thromboxane A2 receptor is 440 nM; at Thromboxane-A synthase, 310 nM.

`CC(C)(C)/N=C(\NC#N)Nc1cccc(/C(=C\CCCCCC(=O)O)c2cccnc2)c1` displayed an EC50 in the assay listed under Homo sapiens of 1700 nM. The IC50 on Thromboxane A2 receptor turned out to be 77 nM; on Thromboxane-A synthase, 5 nM.

For the molecule `CC(C)(C)/N=C(\NC#N)Nc1cccc(/C(=C\CCCCC(=O)O)c2cccnc2)c1`, it took 3700 nM to reach a half-maximal effect in the assay filed under Homo sapiens (EC50). Moreover, the results for the IC50 at Thromboxane A2 receptor and against Thromboxane-A synthase were 330 nM and 6 nM, respectively.

As to `CC(C)C/N=C(/NC#N)Nc1cccc(/C(=C\CCCC(=O)O)c2cccnc2)c1`, a half-maximal response in the assay filed under Homo sapiens (EC50) required 350 nM. At Thromboxane-A synthase, this molecule yielded an IC50 of 25 nM.

In turn, `CC(C)(C)NC(Nc1cccc(/C(=C\CCCC(=O)O)c2cccnc2)c1)=C(C#N)C#N` gave an EC50 in the assay filed under Homo sapiens of 120 nM. Further, at Thromboxane A2 receptor, 3 nM corresponded to half-maximal inhibition (IC50).

Turning to `N#CN/C(=N/C1CCCC1)Nc1cccc(/C(=C\CCCC(=O)O)c2cccnc2)c1`, the EC50 in the assay listed under Homo sapiens is 500 nM.

Take `CC(C)(C)NC(=O)Nc1cccc(/C(=C\CCCC(=O)O)c2cccnc2)c1`: the EC50 in the assay filed under Homo sapiens was determined as 9000 nM. Besides, the IC50 was 1300 nM at Thromboxane A2 receptor and 40 nM against Thromboxane-A synthase.

On to `N#CN/C(=N/C1CC1)Nc1ccc(/C(=C\CCCC(=O)O)c2cccnc2)cc1`, for which it took 42000 nM to reach a half-maximal effect in the assay filed under Homo sapiens (EC50). Further, the results for the IC50 against Thromboxane A2 receptor and at Thromboxane-A synthase were 21000 nM and 3900 nM, respectively.

`N/C(=N/C1CCCC1)Nc1cccc(/C(=C\CCCC(=O)O)c2cccnc2)c1` gave an EC50 in the assay filed under Homo sapiens of 21000 nM. Also, the IC50 against Thromboxane A2 receptor worked out at 1700 nM; at Thromboxane-A synthase it was 3900 nM.

Regarding `N#CN/C(=N/C12CC3CC(CC(C3)C1)C2)Nc1cccc(/C(=C\CCCC(=O)O)c2cccnc2)c1`, the EC50 in the assay filed under Homo sapiens was 500 nM. Moreover, the IC50 against Thromboxane A2 receptor worked out at 83 nM; against Thromboxane-A synthase it was 3 nM.

The molecule `CN(C)CC/N=C(/NC#N)Nc1cccc(/C(=C\CCCC(=O)O)c2cccnc2)c1` showed an EC50 in the assay filed under Homo sapiens of 6800 nM. In addition, the IC50 against Thromboxane A2 receptor was found to be 1000 nM; against Thromboxane-A synthase, 2900 nM.

In turn, `CC(C)(C)/N=C(\Nc1cccc(/C(=C\CCCC(=O)O)c2cccnc2)c1)NS(=O)(=O)c1ccccc1` yielded an EC50 in the assay listed under Homo sapiens of 3300 nM. Further, the IC50 against Thromboxane-A synthase is 3 nM.

In the case of `C/N=C(/NC#N)Nc1cccc(/C(=C\CCCC(=O)O)c2cccnc2)c1`, the EC50 in the assay filed under Homo sapiens came to 460 nM. In addition, the values for the IC50 against Thromboxane A2 receptor and on Thromboxane-A synthase were 16 nM and 250 nM, respectively.

In the assay filed under Homo sapiens, `CC(C)(C)/N=C(\NC#N)Nc1cccc(/C(=N\OCCCCC(=O)O)c2cccnc2)c1` registered an EC50 of 5200 nM. In addition, the results for the IC50 at Thromboxane A2 receptor and against Thromboxane-A synthase were 310 nM and 5 nM, respectively.

Take `CC(C)C/N=C(/NC(N)=O)Nc1cccc(/C(=C\CCCC(=O)O)c2cccnc2)c1`: the EC50 in the assay filed under Homo sapiens is 12000 nM. The IC50 was 610 nM at Thromboxane A2 receptor and 200 nM at Thromboxane-A synthase.

Take `N#CN/C(=N/C1CCCCC1)Nc1ccc(/C(=C\CCCC(=O)O)c2cccnc2)cc1`: the EC50 in the assay filed under Homo sapiens worked out at 31000 nM.

Regarding `CC(C)(C)/N=C(\Nc1cccc(/C(=C\CCCC(=O)O)c2cccnc2)c1)NS(C)(=O)=O`, a half-maximal effect in the assay filed under Homo sapiens (EC50) was put at 6100 nM. Further, the IC50 at Thromboxane A2 receptor amounted to 330 nM; at Thromboxane-A synthase, 25 nM.

The molecule `CN(C)/C(=N/c1cccc(/C(=C\CCCC(=O)O)c2cccnc2)c1)NC#N` displayed an EC50 in the assay listed under Homo sapiens of 1000 nM. Besides, the IC50 against Thromboxane A2 receptor came to 120 nM; against Thromboxane-A synthase it was 26 nM.

As for `CC(C)(C)/N=C(/S)Nc1cccc(/C(=C\CCCC(=O)O)c2cccnc2)c1`, a half-maximal response in the assay listed under Homo sapiens (EC50) required 2000 nM. The IC50 came to 38 nM at Thromboxane A2 receptor and 22 nM at Thromboxane-A synthase.

In the case of `N#CN/C(=N/C1CCCCC1)Nc1cccc(/C(=C\CCCC(=O)O)c2cccnc2)c1`, in the assay listed under Homo sapiens, the EC50 turned out to be 5800 nM. Further, the IC50 at Thromboxane A2 receptor worked out at 47 nM; on Thromboxane-A synthase, 3 nM.

`CC(C)CC/N=C(/NC#N)Nc1cccc(/C(=C\CCCC(=O)O)c2cccnc2)c1` returned an EC50 in the assay listed under Homo sapiens of 690 nM.

In turn, `N#CN/C(=N/Cc1cccnc1)Nc1cccc(/C(=C\CCCC(=O)O)c2cccnc2)c1` gave an EC50 in the assay listed under Homo sapiens of 6900 nM. Moreover, the IC50 is 130 nM at Thromboxane A2 receptor and 320 nM on Thromboxane-A synthase.

The molecule `CC(C)C/N=C(\Nc1cccc(/C(=C\CCCC(=O)O)c2cccnc2)c1)Nc1nn[nH]n1` displayed an EC50 in the assay listed under Homo sapiens of 22000 nM. The IC50 at Thromboxane A2 receptor came out at 300 nM; against Thromboxane-A synthase it was 930 nM.

On to `N#CN/C(N)=N\c1cccc(/C(=C\CCCC(=O)O)c2cccnc2)c1`, for which the EC50 in the assay listed under Homo sapiens worked out at 1000 nM. Besides, the figures for the IC50 at Thromboxane A2 receptor and on Thromboxane-A synthase were 35 nM and 430 nM, respectively.

Molecule `N#CN/C(=N/Cc1ccccc1)Nc1cccc(/C(=C\CCCC(=O)O)c2cccnc2)c1` showed an EC50 in the assay listed under Homo sapiens of 1600 nM. Further, the figures for the IC50 against Thromboxane A2 receptor and against Thromboxane-A synthase were 32 nM and 11 nM, respectively.

`CC(C)(C)/N=C(\NC#N)Nc1cccc(/C(=C/CCCC(=O)O)c2cccnc2)c1` registered an EC50 in the assay filed under Homo sapiens of 48000 nM. Further, it took 2600 nM to reach half-maximal inhibition at Thromboxane A2 receptor (IC50).

In turn, `CC(C)(C)N/C(=N\C#N)Nc1cccc(/C(=C\CCCC(=O)O)c2cccnc2)c1` [TERBOGREL] showed an EC50 in the assay filed under Homo sapiens of 310 nM.
